Counter-ions that a name gives are not always drawn.
Tests used:
[1] = test system: MCF7; test: Cytotoxicity against human MCF7 cells at 30 uM after 48 hrs by MTT assay; type: functional; conditions: MCF7, 48 h
Method in brief: (§1)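 MCF-7 cells (ATCC) maintained in DMEM with 10% FBS and plated at 10 000 cells/well. MTT (0.5 mg/mL final) then incubated 3 h at 37 °C. Formazan solubilized in 20% SDS/0.02 M HCl and absorbance read at 570 nm. IC50 from nonlinear regression.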

[2] = test system: HL-60; test: Cytotoxicity against human HL60 cells at 30 uM after 48 hrs by MTT assay; type: functional; conditions: HL-60, 48 h
Method in brief: (§2)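 HL60 cells (ATCC) grown in RPMI with 10% FBS and seeded at 10 000 cells/well. After 48 h exposure, MTT added (0.5 mg/mL final) for 3 h at 37 °C. Formazan dissolved in SDS-HCl (20% SDS, 0.02 M HCl) and read at 570 nm. IC50 obtained by nonlinear regression.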

[3] = test system: MCF7; test: Cytotoxicity against human MCF7 cells at 1 uM after 48 hrs by MTT assay; type: functional; conditions: MCF7, 48 h; method in brief: as §1
[4] = test system: HL-60; test: Cytotoxicity against human HL60 cells at 10 uM after 48 hrs by MTT assay; type: functional; conditions: HL-60, 48 h; method in brief: as §2
[5] = test system: HL-60; test: Cytotoxicity against human HL60 cells at 1 uM after 48 hrs by MTT assay; type: functional; conditions: HL-60, 48 h; method in brief: as §2
[6] = test system: MCF7; test: Cytotoxicity against human MCF7 cells at 10 uM after 48 hrs by MTT assay; type: functional; conditions: MCF7, 48 h; method in brief: as §1
[7] = test system: MCF7; test: Cytotoxicity against human MCF7 cells after 48 hrs by MTT assay; type: functional, cell-based; conditions: MCF7, 48 h; method in brief: as §1
[8] = test system: HL-60; test: Cytotoxicity against human HL60 cells after 48 hrs by MTT assay; type: functional, cell-based; conditions: HL-60, 48 h; method in brief: as §2

Row | SMILES | inhibition at 30 µM [1] | inhibition at 30 µM [2] | inhibition at 1 µM [3] | inhibition at 10 µM [4] | inhibition at 1 µM [5] | inhibition at 10 µM [6] | IC50 [7] | IC50 [8]
1 | CC1=C2C3C(=O)C=C4C(=CC(=O)C(O)=C4C)[C@]3(C)CC[C@@]2(C)[C@@H]2C[C@@H](C)C(=O)C[C@]2(C)C1 (some centres undefined) | 5% | 51% | 9% | 0% | 0% | 11% | – | –
2 | COc1c(O)cc2c(c1C(=O)O)C(=O)C=C1[C@@]2(C)CC[C@@]2(C)[C@@H]3C[C@@H](C)C(=O)C[C@]3(C)CC[C@]12C | 11% | 59% | 15% | 57% | 78% | 17% | – | –
3 | COC(=O)[C@]1(C)CC[C@]2(C)CC[C@]3(C)C4CC(=O)c5cc(O)c(O)cc5[C@]4(C)CC[C@@]3(C)[C@@H]2C1 (some centres undefined) | 44% | 65% | 4% | 64% | 35% | 0% | – | –
4 | CC1=C(O)C(=O)C=C2C1=CC=C1[C@@]2(C)CC[C@@]2(C)[C@@H]3C[C@@](C)(O)C(=O)C[C@]3(C)CC[C@]12C | 100% | 90% | 21% | 89% | 80% | 100% | 1400 nM | 200 nM
5 | Cc1c(O)c(O)cc2c1C(=O)C=C1[C@@]2(C)CC[C@@]2(C)[C@@H]3C[C@@H](C)C(=O)C[C@]3(C)CC[C@]12C [6-OXOTINGENOL] | 17% | 100% | 10% | 85% | 45% | 8% | – | –
6 | CC1=C(O)C(=O)C=C2C1=CC=C1[C@@]2(C)CC[C@@]2(C)[C@@H]3C[C@](C)(O)C(=O)C[C@]3(C)CC[C@]12C [20ALPHA-HYDROXYTINGENONE] | 100% | 87% | 14% | 100% | 25% | 85% | 4700 nM | 400 nM
7 | COC(=O)[C@@]1(C)C[C@@H]2[C@@](C)(CC[C@]3(C)C4=CC=C5C(=CC(=O)C(O)=C5C)[C@]4(C)CC[C@@]23C)CC1=O [21-OXOPRISTIMERINE] | 91% | 100% | 0% | 88% | 0% | 32% | 10000 nM | 1400 nM
8 | CC1=C(O)C(=O)C=C2C1=CC(=O)[C@@H]1[C@@]2(C)CC[C@@]2(C)[C@@H]3C[C@@H](C)C(=O)C[C@]3(C)CC[C@]12C [AMAZOQUINONE] | 18% | 100% | 10% | 61% | 66% | 16% | – | –
9 | COC(=O)[C@@]1(C)C[C@@H]2[C@@](C)(CC[C@]3(C)C4CC(=O)c5c(cc(O)c(O)c5C)[C@]4(C)CC[C@@]23C)CC1=O (some centres undefined) [BLEPHARODOL] | 7% | 100% | 15% | 79% | 69% | 8% | – | –
10 | CC1=C(O)C(=O)CC2[C@]3(C)CC[C@@]4(C)[C@@H]5C[C@](C)(C(=O)O)CC[C@]5(C)CC[C@]4(C)C3CC[C@]12C=O (some centres undefined) [CANGORONINE] | 15% | 60% | 16% | 48% | 40% | 9% | – | –
11 | COC(=O)[C@]1(C)CC[C@]2(C)CC[C@]3(C)C4C(=O)C=C5C(=CC(=O)C(O)=C5C)[C@]4(C)CC[C@@]3(C)C2C1 (some centres undefined) [DISPERMOQUINONE] | 60% | 100% | 9% | 100% | 0% | 25% | > 30000 nM | 1700 nM
12 | COc1cccc2c1C(=O)c1c(O)c3c(c(O)c1C2=O)C[C@@](O)(C(=O)CO)C[C@@H]3O[C@H]1C[C@H](N)[C@H](O)[C@H](C)O1 [DOXORUBICIN HYDROCHLORIDE] | 98% | 100% | 69% | 89% | 100% | 76% | > 10000 nM | 100 nM
13 | COC(=O)[C@@]1(C)C[C@@H]2[C@@](C)(CC[C@]3(C)C4CC(=O)c5c(cc(O)c(O)c5C=O)[C@]4(C)CC[C@@]23C)CC1=O (some centres undefined) [MACROCARPIN A] | 36% | 100% | 14% | 100% | 0% | 25% | > 30000 nM | 1700 nM
14 | COC(=O)[C@]1(C)CC[C@]2(C)CC[C@]3(C)C4=CC=C5C(=CC(=O)C(O)=C5C)[C@]4(C)CC[C@@]3(C)[C@@H]2C1 [PRISTIMERIN] | 100% | 100% | 42% | 100% | 96% | 100% | 400 nM | 200 nM
15 | CC1=C(O)C(=O)C=C2C1=CC=C1[C@@]2(C)CC[C@@]2(C)[C@@H]3C[C@@H](C)C(=O)[C@@H](O)[C@]3(C)CC[C@]12C [TINGENIN B] | 100% | 88% | 16% | 82% | 55% | 96% | 4400 nM | 700 nM
16 | CC1=C(O)C(=O)C=C2C1=CC=C1[C@@]2(C)CC[C@@]2(C)[C@@H]3C[C@@H](C)C(=O)C[C@]3(C)CC[C@]12C [TINGENONE] | 100% | 96% | 17% | 100% | 46% | 97% | 3000 nM | 500 nM
